ChEMBL document CHEMBL3120154, “2-[N-Alkyl(R-phenyl)-aminomethyl]-3-phenyl-7-trifluoromethylquinoxalines as anticancer agents inhibitors of folate enzymes” (Eur J Med Chem, 2014)

Experiments:
Type in all cases: functional
M14 = assay: Cytotoxicity against human M14 cells at 10^-6 M after 48 hrs by SRB assay; conditions: M14, 48 h, read-out: GI
Summary of the method: (§1)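 Run in the NCI 60-cell-line screen after a three-line prescreen. Cells got a 48 h drug exposure; viability/growth was estimated with the sulforhodamine B protein assay. Growth inhibition (I%) was recorded at 100, 10, 1, 0.1 and 0.01 micromolar. Percent growth is relative to untreated control cells, and negative values indicate cell kill.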

SNB-19 [1] = assay: Cytotoxicity against human SNB19 cells at 10^-6 M after 48 hrs by SRB assay; conditions: SNB-19, 48 h, read-out: GI
SW-620 = assay: Cytotoxicity against human SW620 cells at 10^-6 M after 48 hrs by SRB assay; conditions: SW-620, 48 h, read-out: GI
SF-268 [2] = assay: Cytotoxicity against human SF268 cells at 10^-6 M after 48 hrs by SRB assay; conditions: SF-268, 48 h, read-out: GI
Summary of the method: (§2)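 Second-stage screen in the 60-cell-line human tumor panel at NCI, over a 5-log range (100, 10, 1, 0.1, 0.01 micromolar). Cells were exposed to drug for 48 h and growth was estimated with a sulforhodamine B protein stain. The value is percent growth inhibition at each concentration.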

HT-29 = assay: Cytotoxicity against human HT-29 cells at 10^-6 M after 48 hrs by SRB assay; conditions: HT-29, 48 h, read-out: GI
Summary of the method: (§3)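 Run by NCI on its 60-line human tumor cell panel, after a three-cell-line prescreen. Cells were exposed to drug for 48 h over a 5-log range: 100, 10, 1, 0.1 and 0.01 micromolar. Growth was estimated by sulforhodamine B (SRB) protein staining. Percent growth inhibition (I%) was recorded at each concentration relative to untreated control cells.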

HCT-15 = assay: Cytotoxicity against human HCT15 cells at 10^-6 M after 48 hrs by SRB assay; conditions: HCT-15, 48 h, read-out: GI; summary of the method: as §3
BT-549 = assay: Cytotoxicity against human BT549 cells at 10^-6 M after 48 hrs by SRB assay; conditions: BT-549, 48 h, read-out: GI; summary of the method: as §3
MCF7 = assay: Cytotoxicity against human MCF7 cells at 10^-6 M after 48 hrs by SRB assay; conditions: MCF7, 48 h, read-out: GI; summary of the method: as §1
PC-3 = assay: Cytotoxicity against human PC3 cells at 10^-6 M after 48 hrs by SRB assay; conditions: PC-3, 48 h, read-out: GI; summary of the method: as §2
TK-10 = assay: Cytotoxicity against human TK10 cells at 10^-6 M after 48 hrs by SRB assay; conditions: TK-10, 48 h, read-out: GI
ACHN [3] = assay: Cytotoxicity against human ACHN cells at 10^-6 M after 48 hrs by SRB assay; conditions: read-out: GI; summary of the method: as §3
A498 [4] = assay: Cytotoxicity against human A498 cells at 10^-6 M after 48 hrs by SRB assay; conditions: A498, 48 h, read-out: GI; summary of the method: as §3
HCT-116 = assay: Cytotoxicity against human HCT116 cells at 10^-6 M after 48 hrs by SRB assay; conditions: HCT-116, 48 h, read-out: GI; summary of the method: as §3
NCI-H522 [5] = assay: Cytotoxicity against human NCI-H522 cells at 10^-6 M after 48 hrs by SRB assay; conditions: NCI-H522, 48 h, read-out: GI; summary of the method: as §1
NCI-H23 [6] = assay: Cytotoxicity against human NCI-H23 cells at 10^-6 M after 48 hrs by SRB assay; conditions: NCI-H23, 48 h, read-out: GI; summary of the method: as §1
MOLT-4 = assay: Cytotoxicity against human MOLT4 cells at 10^-6 M after 48 hrs by SRB assay; conditions: MOLT-4, 48 h, read-out: GI; summary of the method: as §1
HL-60(TB) = assay: Cytotoxicity against human HL-60(TB) cells at 10^-6 M after 48 hrs by SRB assay; conditions: HL-60, 48 h, read-out: GI
Summary of the method: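 NCI 60-human-tumour-cell-line screen run over a 5-log dose range (100, 10, 1, 0.1 and 0.01 µM). Cells were exposed to drug for 48 h. Growth was estimated by sulforhodamine B protein staining. Values are percent growth inhibition at each concentration, relative to untreated control cells.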

[7] = Cytotoxicity against human Hs578T cells at 10^-5 M after 48 hrs by SRB assay; conditions: Hs-578T, read-out: GI; summary of the method: as §3
MDA-MB-231 = assay: Cytotoxicity against human MDA-MB-231 cells at 10^-5 M after 48 hrs by SRB assay; conditions: MDA-MB-231, 48 h, read-out: GI; summary of the method: as §1
NCI/ADR-RES = assay: Cytotoxicity against human NCI/ADR-RES cells at 10^-5 M after 48 hrs by SRB assay; conditions: read-out: GI; summary of the method: as §1
RXF 393 = assay: Cytotoxicity against human RXF393 cells at 10^-5 M after 48 hrs by SRB assay; conditions: RXF 393, 48 h, read-out: GI; summary of the method: as §2
ACHN [8] = assay: Cytotoxicity against human ACHN cells at 10^-5 M after 48 hrs by SRB assay; conditions: read-out: GI; summary of the method: as §3
A498 [9] = assay: Cytotoxicity against human A498 cells at 10^-5 M after 48 hrs by SRB assay; conditions: A498, 48 h, read-out: GI; summary of the method: as §3
IGROV-1 = assay: Cytotoxicity against human IGROV1 cells at 10^-5 M after 48 hrs by SRB assay; conditions: IGROV-1, 48 h, read-out: GI; summary of the method: as §1
SK-MEL-28 = assay: Cytotoxicity against human SK-MEL-28 cells at 10^-5 M after 48 hrs by SRB assay; conditions: SK-MEL-28, 48 h, read-out: GI; summary of the method: as §2
SK-MEL-2 = assay: Cytotoxicity against human SK-MEL-2 cells at 10^-5 M after 48 hrs by SRB assay; conditions: SK-MEL-2, 48 h, read-out: GI; summary of the method: as §2
LOX IMVI = assay: Cytotoxicity against human LOXIMVI cells at 10^-5 M after 48 hrs by SRB assay; conditions: read-out: GI; summary of the method: as §1
SNB-19 [10] = assay: Cytotoxicity against human SNB19 cells at 10^-5 M after 48 hrs by SRB assay; conditions: SNB-19, 48 h, read-out: GI
SF-268 [11] = assay: Cytotoxicity against human SF268 cells at 10^-5 M after 48 hrs by SRB assay; conditions: SF-268, 48 h, read-out: GI; summary of the method: as §2
NCI-H522 [12] = assay: Cytotoxicity against human NCI-H522 cells at 10^-5 M after 48 hrs by SRB assay; conditions: NCI-H522, 48 h, read-out: GI; summary of the method: as §1
NCI-H23 [13] = assay: Cytotoxicity against human NCI-H23 cells at 10^-5 M after 48 hrs by SRB assay; conditions: NCI-H23, 48 h, read-out: GI; summary of the method: as §1
HOP-62 = assay: Cytotoxicity against human HOP62 cells at 10^-5 M after 48 hrs by SRB assay; conditions: HOP-62, 48 h, read-out: GI; summary of the method: as §3
RPMI-8226 = assay: Cytotoxicity against human RPMI8226 cells at 10^-5 M after 48 hrs by SRB assay; conditions: RPMI-8226, 48 h, read-out: GI; summary of the method: as §2
CCRF-CEM = assay: Cytotoxicity against human CCRF-CEM cells at 10^-5 M after 48 hrs by SRB assay; conditions: read-out: GI; summary of the method: as §3
OVCAR-8 = assay: Cytotoxicity against human OVCAR8 cells at 10^-7 M after 48 hrs by SRB assay; conditions: OVCAR-8, 48 h, read-out: GI
K562 = assay: Cytotoxicity against human K562 cells at 10^-5 M after 48 hrs by SRB assay; conditions: K562, 48 h, read-out: GI

Row | SMILES | inhibition of growth at 1 µM (M14) [%] | inhibition of growth at 1 µM (SNB-19 [1]) [%] | inhibition of growth at 1 µM (SW-620) [%] | inhibition of growth at 1 µM (SF-268 [2]) [%] | inhibition of growth at 1 µM (HT-29) [%] | inhibition of growth at 1 µM (HCT-15) [%] | inhibition of growth at 1 µM (BT-549) [%] | inhibition of growth at 1 µM (MCF7) [%] | inhibition of growth at 1 µM (PC-3) [%] | inhibition of growth at 1 µM (TK-10) [%] | inhibition of growth at 1 µM (ACHN [3]) [%] | inhibition of growth at 1 µM (A498 [4]) [%] | inhibition of growth at 1 µM (HCT-116) [%] | inhibition of growth at 1 µM (NCI-H522 [5]) [%] | inhibition of growth at 1 µM (NCI-H23 [6]) [%] | inhibition of growth at 1 µM (MOLT-4) [%] | inhibition of growth at 1 µM (HL-60(TB)) [%] | inhibition of growth at 10 µM [7] [%] | inhibition of growth at 10 µM (MDA-MB-231) [%] | inhibition of growth at 10 µM (NCI/ADR-RES) [%] | also measured
1 | C#CCN(Cc1nc2cc(C(F)(F)F)ccc2nc1-c1ccccc1)c1ccc(C)cc1 | 54 | 54 | < 40 | < 40 | < 40 | 63 | < 40 | 64 | < 40 | < 40 | < 40 | < 40 | 66 | 49 | < 40 | 67 | 66 | 88 | 64 | 113 | inhibition of growth at 10 µM (RXF 393): 70%; inhibition of growth at 10 µM (ACHN [8]): 95%; inhibition of growth at 10 µM (A498 [9]): 116%; inhibition of growth at 10 µM (IGROV-1): 63%; inhibition of growth at 10 µM (SK-MEL-28): 71%; inhibition of growth at 10 µM (SK-MEL-2): 72%; inhibition of growth at 10 µM (LOX IMVI): 54%; inhibition of growth at 10 µM (SNB-19 [10]): 92%; inhibition of growth at 10 µM (SF-268 [11]): 50%; inhibition of growth at 10 µM (NCI-H522 [12]): 76%; inhibition of growth at 10 µM (NCI-H23 [13]): 92%; inhibition of growth at 10 µM (HOP-62): 71%; inhibition of growth at 10 µM (RPMI-8226): < 40%; inhibition of growth at 10 µM (CCRF-CEM): < 40%
2 | CCN(Cc1nc2cc(C(F)(F)F)ccc2nc1-c1ccccc1)c1ccc(OC)c(OC)c1 | < 40 | < 40 | < 40 | < 40 | < 40 | < 40 | < 40 | < 40 | 13 | < 40 | < 40 | 26 | 12 | < 40 | 14 | < 40 | < 40 | 43 | 36 | 21 | inhibition of growth at 0.1 µM (OVCAR-8): 25%; inhibition of growth at 10 µM (RXF 393): 102%; inhibition of growth at 10 µM (ACHN [8]): 25%; inhibition of growth at 10 µM (A498 [9]): 63%; inhibition of growth at 10 µM (IGROV-1): 13%; inhibition of growth at 10 µM (SK-MEL-28): < 40%; inhibition of growth at 10 µM (SK-MEL-2): 15%; inhibition of growth at 10 µM (LOX IMVI): 23%; inhibition of growth at 10 µM (SNB-19 [10]): < 40%; inhibition of growth at 10 µM (SF-268 [11]): 15%; inhibition of growth at 10 µM (NCI-H522 [12]): 28%; inhibition of growth at 10 µM (NCI-H23 [13]): 34%; inhibition of growth at 10 µM (HOP-62): 18%; inhibition of growth at 10 µM (RPMI-8226): 97%; inhibition of growth at 10 µM (K562): 62%; inhibition of growth at 10 µM (CCRF-CEM): 70%
